Data taken from ChEMBL document CHEMBL3865815, “Synthesis, anti-cancer evaluation of benzenesulfonamide derivatives as potent tubulin-targeting agents” (Eur J Med Chem, 2016).
In brackets after ≈: the same amount, converted by molar mass. Activity calls are given as the source filed them. The calls are words filed in the database; no cut-off is given here.

Tests used:
[1] = Antiproliferative activity against human HCT116 cells after 72 hrs by MTT assay; format: functional, cell-based; conditions: HCT-116, 72 h
Method in brief: (§1)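 Cells grown in RPMI 1640 with heat-inactivated 10% FBS, 1 mmol/L sodium pyruvate and 2 mmol/L L-glutamine at 37 °C, 5% CO2. Seeded at 3.5×10^4 cells/mL and left 24 h, then exposed to compound for 72 h; DMSO control at 0.5% final. Surviving cells measured by MTT, OD 492/620 nm. IC50 taken from triplicate experiments.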

[2] = Antiproliferative activity against human PC3 cells after 72 hrs by MTT assay; format: functional, cell-based; conditions: PC-3, 72 h; method in brief: as §1
[3] = Antiproliferative activity against human HepG2 cells after 72 hrs by MTT assay; format: functional, cell-based; conditions: HepG2, 72 h; method in brief: as §1
[4] = Antiproliferative activity against human SKOV3 cells after 72 hrs by MTT assay; format: functional, cell-based; conditions: SK-OV-3, 72 h; method in brief: as §1
[5] = Antiproliferative activity against human K562 cells after 72 hrs by MTT assay; format: functional, cell-based; conditions: K562, 72 h; method in brief: as §1
[6] = Antiproliferative activity against human K562/A02 cells after 72 hrs by MTT assay; format: functional, cell-based; conditions: K562/A02, 72 h; method in brief: as §1
[7] = Antiproliferative activity against human KB cells after 72 hrs by MTT assay; format: functional, cell-based; method in brief: as §1
[8] = Antiproliferative activity against human KB/VCR cells after 72 hrs by MTT assay; format: functional, cell-based; method in brief: as §1
[9] = Antiproliferative activity against human MCF7 cells after 72 hrs by MTT assay; format: functional, cell-based; conditions: MCF7, 72 h; method in brief: as §1
[10] = Antiproliferative activity against human MCF7/ADR cells after 72 hrs by MTT assay; format: functional, cell-based; conditions: NCI/ADR-RES; method in brief: as §1
Bos taurus [11] = species: Bos taurus; assay: Inhibition of bovine tubulin assessed as induction of microtubule depolymerization at 1 uM preincubated with compound followed by GTP addition by spectrophotometric analysis
Method in brief: (§2)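 Bovine brain tubulin rich in microtubule-associated protein, 2 mg/mL, in 80 mM PIPES pH 6.9, 2 mM MgCl2, 0.5 mM EGTA and 5% glycerol, incubated with test agent or DMSO in cuvettes. Polymerization started with 1 mM GTP at 37 °C and followed by absorbance at 340 nm.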

A549 [12] = assay: Inhibition of alpha tubulin polymerization in human A549 cells at 200 nM by Hoechst 33258 staining based fluorescent microscopic analysis; format: cell-based
Method in brief: (§3)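 A549 cells treated 24 h with agent (200 nM or 50 nM) or DMSO control. α-Tubulin stained with primary antibody and DyLight488 secondary antibody, nuclei with Hoechst 33258. Imaged by fluorescence microscopy.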

Bos taurus [13] = species: Bos taurus; assay: Inhibition of bovine tubulin assessed as induction of microtubule depolymerization at 3 uM preincubated with compound followed by GTP addition by spectrophotometric analysis; method in brief: as §2
SW480 [14] = assay: Induction of apoptosis in human SW480 cells assessed as early apoptotic cells at 50 nM after 24 hrs by propidium iodide-staining based FACS analysis (reference value: 3.41 %); format: functional
Method in brief: (§4)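 SW480 cells grown in 60 mm dishes to 70–80% confluence and treated 24 h, with DMSO as vehicle. All cells harvested, fixed in 70% alcohol and washed twice in cold PBS. Stained 30 min at 37 °C in 5 µg/ml propidium iodide, 100 µg/ml RNase and 0.2% Triton X-100, then analysed by flow cytometry.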

SW480 [15] = assay: Induction of apoptosis in human SW480 cells assessed as accumulation of cells at M2 quadrant at 50 nM after 24 hrs by propidium iodide-staining based FACS analysis (reference value: 96.68 %); format: functional; method in brief: as §4
[16] = Solubility of compound in pure water at 25 degC; format: physicochemical
Method in brief: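 Measured in pure water at 25 °C.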

A549 [17] = assay: Inhibition of alpha tubulin polymerization in human A549 cells at 50 nM by Hoechst 33258 staining based fluorescent microscopic analysis; format: cell-based; method in brief: as §3
Bos taurus [18] = species: Bos taurus; assay: Induction of bovine tubulin polymerization at 10 uM preincubated followed by GTP addition by spectrophotometric analysis; method in brief: as §2

Row | Structure (SMILES) | IC50 [1] | IC50 [2] | IC50 [3] | IC50 [4] | also measured
1 | COc1ccc2c(c1)OCCCN2S(=O)(=O)c1ccc(-c2cnc(C3CC3)o2)cc1 | 223 nM | 271 nM | 229 nM | 185 nM | –
2 | O=[N+]([O-])c1ccc2c(c1)N(S(=O)(=O)c1ccc(-c3cnc(C4CC4)o3)cc1)CCCO2 | 133 nM | 119 nM | 149 nM | 53 nM | –
3 | O=S(=O)(c1ccc(-c2cnc(C3CC3)o2)cc1)N1CCCOc2ccccc21 | 40 nM | 27 nM | 40 nM | 36 nM | –
4 | O=S(=O)(c1ccc(-c2cnc(C3CC3)o2)cc1)N1CCCSc2ccccc21 | 88 nM | 34 nM | 27 nM | 49 nM | –
5 | O=S(=O)(c1ccc(-c2cnc(C3CC3)o2)cc1)N1CCCOc2cc(F)ccc21 | 30 nM | 42 nM | 65 nM | 28 nM | IC50 [5]: 14 nM; IC50 [6]: 46 nM; IC50 [7]: 15 nM; IC50 [8]: 12 nM; IC50 [9]: 6 nM; IC50 [10]: 12 nM; inhibition (Bos taurus [11]): Active; inhibition (A549 [12]): Active
6 | CN1CCN(S(=O)(=O)c2ccc(-c3cnc(C4CC4)o3)cc2)c2ccccc2C1 | 256 nM | 347 nM | 525 nM | 199 nM | –
7 | O=S(=O)(c1ccc(-c2cnc(C3CC3)o2)cc1)N1CCCc2ccccc21 | 49 nM | 38 nM | 29 nM | 47 nM | –
8 | O=S(=O)(c1ccc(-c2cnc(C3CC3)o2)cc1)N1CCCOc2ccc(Cl)cc21 | 39 nM | 18 nM | 28 nM | 19 nM | –
9 | Nc1ccc2c(c1)OCCCN2S(=O)(=O)c1ccc(-c2cnc(C3CC3)o2)cc1 | 87 nM | 33 nM | 100 nM | 56 nM | –
10 | O=S(=O)(c1ccc(-c2cnc(C3CC3)o2)cc1)N1CCOc2ccccc21 | 71 nM | 77 nM | 58 nM | 47 nM | –
11 | COc1ccc2c(c1)N(S(=O)(=O)c1ccc(-c3cnc(C4CC4)o3)cc1)CCCO2 | 47 nM | 14 nM | 49 nM | 53 nM | –
12 | O=S(=O)(c1ccc(-c2cnc(C3CC3)o2)cc1)N1CCC[S+]([O-])c2ccccc21 (centres undefined) | > 1000 nM | > 1000 nM | > 1000 nM | > 1000 nM | –
13 | O=S(=O)(c1ccc(-c2cnc(C3CC3)o2)cc1)N1CCCCc2ccccc21 | 72 nM | 39 nM | 73 nM | 38 nM | –
14 | Cc1ccc2c(c1)N(S(=O)(=O)c1ccc(-c3cnc(C4CC4)o3)cc1)CCCO2 | 29 nM | 41 nM | 31 nM | 34 nM | –
15 | O=[N+]([O-])c1ccc2c(c1)OCCCN2S(=O)(=O)c1ccc(-c2cnc(C3CC3)o2)cc1 | 145 nM | 72 nM | 71 nM | 120 nM | –
16 | COC(=O)Nc1nc2cc(C(=O)c3cccs3)ccc2[nH]1 | – | – | – | – | inhibition (Bos taurus [13]): Active
17 | O=S(=O)(c1ccc(-c2cnc(C3CC3)o2)cc1)N1CCCOc2ccc(F)cc21 | 24 nM | 18 nM | 36 nM | 15 nM | IC50 [5]: 8 nM; IC50 [6]: 13 nM; IC50 [7]: 7 nM; IC50 [8]: 7 nM; IC50 [9]: 21 nM; IC50 [10]: 20 nM; inhibition (Bos taurus [11]): Active; inhibition (A549 [12]): Active; Activity (SW480 [14]): 7.74%; Activity (SW480 [15]): 92.28%; solubility [16]: 10 µg/mL (≈ 24.1 µM)
18 | CC[C@]1(O)C[C@H]2CN(CCc3c([nH]c4ccccc34)[C@@](C(=O)OC)(c3cc4c(cc3OC)N(C=O)[C@H]3[C@@](O)(C(=O)OC)[C@H](OC(C)=O)[C@]5(CC)C=CCN6CC[C@]43[C@@H]65)C2)C1 [VINCRISTINE] | – | – | – | – | IC50 [5]: 4 nM; IC50 [6]: 926 nM; IC50 [7]: 36 nM; IC50 [8]: 871 nM; IC50 [9]: 29 nM; IC50 [10]: 308 nM; inhibition (A549 [17]): Active
19 | O=S(=O)(c1ccc(-c2cnc(C3CC3)o2)cc1)N1CCOCc2ccccc21 | 187 nM | 137 nM | 242 nM | 175 nM | –
20 | Cc1ccc2c(c1)OCCCN2S(=O)(=O)c1ccc(-c2cnc(C3CC3)o2)cc1 | 766 nM | 241 nM | 795 nM | 179 nM | –
21 | O=S(=O)(c1ccc(-c2cnc(C3CC3)o2)cc1)N1CCSc2ccccc21 | 45 nM | 49 nM | 48 nM | 39 nM | –
22 | CC(=O)O[C@H]1C(=O)[C@@]2(C)[C@H]([C@H](OC(=O)c3ccccc3)[C@]3(O)C[C@H](OC(=O)[C@H](O)[C@@H](NC(=O)c4ccccc4)c4ccccc4)C(C)=C1C3(C)C)[C@]1(OC(C)=O)CO[C@@H]1C[C@@H]2O | – | – | – | – | Activity (Bos taurus [18]): Active
23 | COc1cccc2c1C(=O)c1c(O)c3c(c(O)c1C2=O)C[C@@](O)(C(=O)CO)C[C@@H]3O[C@H]1C[C@H](N)[C@H](O)[C@H](C)O1 [DOXORUBICIN] | – | – | – | – | IC50 [5]: 6 nM; IC50 [6]: 5960 nM; IC50 [7]: 141 nM; IC50 [8]: 1290 nM; IC50 [9]: 140 nM; IC50 [10]: 2940 nM
24 | O=S1(=O)CCCN(S(=O)(=O)c2ccc(-c3cnc(C4CC4)o3)cc2)c2ccccc21 | 263 nM | 5880 nM | 2170 nM | 1620 nM | –
